DAGLB inhibitor = blocks human DAGLB lipase activity; Q8NCG7; HEK293T DAGLB membrane lysate, EnzChek fluorogenic substrate; inhibition, % at 5.17 µM; actives 0.059% (n = 340,000); in the data active means inhibition above about 34%
Target sequence (Q8NCG7 whole entry, looked up): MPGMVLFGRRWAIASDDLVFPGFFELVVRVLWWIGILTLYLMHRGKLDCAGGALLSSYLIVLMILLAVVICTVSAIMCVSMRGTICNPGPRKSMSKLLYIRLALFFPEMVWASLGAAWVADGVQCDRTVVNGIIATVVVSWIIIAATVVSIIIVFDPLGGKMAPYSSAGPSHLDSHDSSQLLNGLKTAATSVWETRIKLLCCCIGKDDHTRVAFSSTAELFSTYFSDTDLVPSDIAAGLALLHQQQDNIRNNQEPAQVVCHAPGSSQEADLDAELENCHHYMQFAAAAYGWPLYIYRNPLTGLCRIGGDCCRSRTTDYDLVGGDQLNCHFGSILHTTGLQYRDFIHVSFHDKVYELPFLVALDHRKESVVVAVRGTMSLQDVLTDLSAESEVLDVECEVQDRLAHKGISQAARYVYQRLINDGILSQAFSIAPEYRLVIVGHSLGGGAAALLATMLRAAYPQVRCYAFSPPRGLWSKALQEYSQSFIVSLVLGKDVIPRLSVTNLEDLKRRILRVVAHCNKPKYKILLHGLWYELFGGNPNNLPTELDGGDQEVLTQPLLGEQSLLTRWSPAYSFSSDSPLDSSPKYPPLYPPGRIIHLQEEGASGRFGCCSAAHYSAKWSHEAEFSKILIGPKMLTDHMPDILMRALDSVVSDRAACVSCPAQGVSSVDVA
MIN6 prolif = MIN6 beta-cell proliferation induction. MIN6 cells proliferation, ATPlite luminescence, 48 h; cells starved in 0.2% serum; 100% = growth in 10% serum. proliferation, % at 10 µM. AID 2380. actives 0.29% (n = 330,000);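 active means compounds whose signal lies at least 3.5 SD above the mean of all wells on their plate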
MT1-MMP act inh = MT1-MMP (human) activation inhibition | P50281 | HT1080 RFP-PRO-GFP cells, GFP/RFP ratio fluorescence, overnight; percent of plate control window, DMSO zero | GFP/RFP ratio change, % at 20 µM | actives 0.061% (n = 360,000);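 active means GFP/RFP ratio change of at least 30% with cell ATP level not reduced by more than half and red fluorescence within 50% of control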
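Test system: HT1080 RFP-PRO-GFP cells; Benchmarks: DMSO and RFP-L50D-GFP cell wells; Timing: cells overnight before dosing, compound overnight, 37 °C, 5% CO2; Compound: one 20 µM compound dose with 1% DMSO; Read-out: GFP/RFP fluorescence ratio.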
MsrA act = bovine methionine sulfoxide reductase A activation; purified bovine MsrA, absorbance read-out; activation, % at 10.6 µM; actives 0.3% (n = 360,000); AID 602163; in the data active means activation above about 7.5%
SKN-1 inh = inhibitors of C. elegans SKN-1; actives 0.49% (n = 360,000); C. elegans VP596 Pgst-4::GFP/RFP ratio, acrylamide-induced, 24 h; inhibition, % at 21.8 µM;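 active means interference check ratio from 0.5 to 1.5 plus GFP to RFP signal ratio inhibition reaching or exceeding a fixed threshold, cut at about 30% in these data, passing the limit was not always enough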
MsrA inhibitor = inhibits bovine methionine sulfoxide reductase A | purified bovine MsrA, absorbance read-out | inhibition, % at 15.5 µM | actives 0.75% (n = 360,000) | AID 651718; in the data active means inhibition above about 4.5%
Numbers stand for hits; – = inactive; · = not tested or not shown; ! = repeats disagree. An excerpt weighted towards active compounds, which were near 1.8% of everything screened.

SMILES	DAGLB inhibitor	MIN6 prolif	MT1-MMP act inh	MsrA act	SKN-1 inh	MsrA inhibitor
Nc1nc(=S)c2ncn(C3CCCCC3)c2[nH]1	–	·	–	–	–	4.6
C[C@@H](NS(=O)(=O)c1c(F)cccc1F)c1ccccc1	·	·	·	·	·	–
O=C(N/N=C/C(Br)=C\c1ccccc1)c1cccs1	·	–	–	–	–	–
Cc1cccc(CN2CCSCCS2(=O)=O)c1	·	·	·	·	·	–
COc1cc(SC)ccc1C(=O)Nc1nccs1	–	–	–	–	44	–
CSC1SCC2C(=O)N(C)C(C(C)C)C(=O)OCC(NC(=O)c3cnc4ccccc4n3)C(=O)NC(C)C(=O)N(C)C1C(=O)N(C)C(C(C)C)C(=O)OCC(NC(=O)c1cnc3ccccc3n1)C(=O)NC(C)C(=O)N2C (stereo not drawn)	–	·	–	–	42	–
CCOC(=O)[C@H]1[C@H]2COc3cc(OC)ccc3[C@@H]2N2C(=O)c3c(C)cc(C)cc3NC(=O)[C@@]12C	–	–	–	–	–	–
N/C(=N\OC(=O)c1ccc(Cl)c(Cl)c1)c1ccccn1	–	–	–	–	35	–
COc1cc(CN2CCN(c3ncc(Cc4ccccc4)cn3)CC2)cc(OC)c1	·	·	·	·	·	–
O=C(N/N=C/c1ccc(Cl)cc1)Nc1ccccc1	–	–	–	–	41	–
COc1ccc(C2/C(=C(/O)c3ccccc3)C(=O)C(=O)N2CCCN2CCOCC2)cc1 (stereo not drawn)	–	–	–	–	–	–
CCNC(=O)N1CCN(c2ccc(N3CCN(Cc4ccccc4)[C@@H](C)C3)c(C)c2)[C@@H](C)C1	·	·	·	·	·	–
COC(=O)c1cc2sccc2n1Cc1ccc(C)cc1	–	–	–	–	38	–
CN(C)c1ccc(-c2n(C)c3ccccc3[n+]2C)cc1	–	–	–	–	–	4.6
Cc1ccc(-n2nnnc2-c2ccccc2)cc1	–	–	–	–	–	–
N=C(N)N=Nc1c(O)[nH]c2ccc(Br)cc12	–	–	–	–	–	4.6
COc1ccccc1NC(=O)CSc1nnc(-c2ccncc2)o1	–	–	–	–	40	–
COc1ccc(N2C(=O)/C(=C/c3ccc([N+](=O)[O-])cc3)C=C2c2ccccc2)cc1	–	–	–	–	40	–
CCc1ccc(-n2c(=S)sc3c(=O)n(-c4ccccc4)c(SCC(=O)O)nc32)cc1	–	–	–	–	–	–
O=C(/C=C/c1ccc(Cl)cc1)Nc1ccc(CN2CCOCC2)cc1	–	–	–	–	63	–
CCOc1ccc(-c2nc(N)ncc2Oc2ccccc2Br)c(O)c1	–	–	–	–	–	–
Fc1ccc(-c2nc(-c3cccs3)no2)cc1	–	–	–	–	50.8	–
CCCNC(=O)c1ccc2c(c1)C1C3CCC(C3)C1C(c1ccccc1)N2 (stereo not drawn)	–	–	–	–	48	–
CC1=CC(O)(c2ccccn2)P(=O)(c2ccccc2)C=C1C (stereo not drawn)	·	·	·	·	·	–
Nc1ccc(S(=O)(=O)NC(Cc2ccccc2)C(=O)O)cc1 (stereo not drawn)	–	–	–	–	–	–
SMILES	DAGLB inhibitor	MIN6 prolif	MT1-MMP act inh	MsrA act	SKN-1 inh	MsrA inhibitor
COC(=O)[C@]12C[C@H](CC(=O)NCc3cccc4ccccc34)C(=O)N(CCC3=CCCCC3)C1=C[C@H](COCc1ccccc1)O[C@@H]2C	·	·	·	·	·	–
CCCCN(C(=O)CCC(=O)Nc1cc(C)on1)C(C(=O)NC(C)(C)C)c1ccccc1Cl (stereo not drawn)	–	–	–	–	–	–
CCOC(=O)CSc1nc2ccccc2c(=O)n1CCN1CCOCC1	–	–	–	–	36	–
CCOc1ccc(-c2nc(N)ncc2Oc2cccc(OC)c2)c(O)c1	–	–	–	–	37	–
c1csc(-c2ccc3ccccc3n2)c1	–	–	–	–	43	–
C=CCc1cccc2cc(C(=O)Nc3ccccc3C(=O)O)c(=O)oc12	·	·	–	–	–	4.9
Fc1cccc(CSc2ccc(-c3ccco3)nn2)c1	–	–	–	–	49	–
COc1cc(C(=O)Nc2cccc(S(=O)(=O)N3CCCC3)c2)c([N+](=O)[O-])cc1OC	–	–	–	–	–	4.6
O=C(N/N=C/C=C/c1ccccc1)c1ccccc1Br	–	–	–	–	–	–
O=C(/C=C/c1cccs1)c1ccc(Br)cc1	–	–	–	–	37	–
CCN(CC)C(=O)c1ncn2c1C(=O)N[C@@H](C)C2	·	·	·	·	·	–

Screens deposited in PubChem BioAssay by several laboratories.
